Data: ChEMBL document CHEMBL1134773, “Design and synthesis of potent and selective alpha(4)beta(7) integrin antagonists” (J Med Chem, 2001)
pIC50: −log10 of the molar value.

Experiments:
[1] = target: T1, Integrin alpha-4/beta-7 (Homo sapiens, UniProt P13612+P26010); assay: Inhibition of alpha-4-beta-7/MAdCAM interactions; format: protein-complex assay
T1 sequence (P13612 whole entry): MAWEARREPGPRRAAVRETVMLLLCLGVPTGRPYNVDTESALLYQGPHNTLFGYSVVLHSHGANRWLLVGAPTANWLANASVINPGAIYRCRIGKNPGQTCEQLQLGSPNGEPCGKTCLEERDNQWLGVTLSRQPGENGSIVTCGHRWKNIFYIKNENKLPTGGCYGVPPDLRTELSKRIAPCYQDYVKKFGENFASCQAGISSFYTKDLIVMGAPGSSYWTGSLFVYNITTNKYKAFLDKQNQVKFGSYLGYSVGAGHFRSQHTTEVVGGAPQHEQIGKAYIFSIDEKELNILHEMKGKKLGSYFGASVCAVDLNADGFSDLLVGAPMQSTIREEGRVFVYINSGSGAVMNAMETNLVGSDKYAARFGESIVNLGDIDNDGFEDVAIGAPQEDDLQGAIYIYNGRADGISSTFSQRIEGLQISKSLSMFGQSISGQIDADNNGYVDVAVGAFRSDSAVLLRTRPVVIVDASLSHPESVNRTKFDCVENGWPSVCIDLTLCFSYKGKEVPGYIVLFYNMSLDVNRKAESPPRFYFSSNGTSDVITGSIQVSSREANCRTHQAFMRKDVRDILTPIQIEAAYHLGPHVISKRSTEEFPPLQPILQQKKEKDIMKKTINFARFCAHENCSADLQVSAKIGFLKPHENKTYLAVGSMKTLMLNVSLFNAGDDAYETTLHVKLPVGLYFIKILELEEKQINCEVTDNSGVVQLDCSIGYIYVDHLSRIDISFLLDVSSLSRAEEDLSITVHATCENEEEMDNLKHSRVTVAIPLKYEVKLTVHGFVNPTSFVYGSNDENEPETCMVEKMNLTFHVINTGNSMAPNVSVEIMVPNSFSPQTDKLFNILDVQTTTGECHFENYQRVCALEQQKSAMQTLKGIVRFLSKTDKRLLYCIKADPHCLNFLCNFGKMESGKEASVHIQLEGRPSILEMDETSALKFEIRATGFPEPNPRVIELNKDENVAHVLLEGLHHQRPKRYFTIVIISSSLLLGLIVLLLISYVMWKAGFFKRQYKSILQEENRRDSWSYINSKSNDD
T1 sequence (P26010 whole entry): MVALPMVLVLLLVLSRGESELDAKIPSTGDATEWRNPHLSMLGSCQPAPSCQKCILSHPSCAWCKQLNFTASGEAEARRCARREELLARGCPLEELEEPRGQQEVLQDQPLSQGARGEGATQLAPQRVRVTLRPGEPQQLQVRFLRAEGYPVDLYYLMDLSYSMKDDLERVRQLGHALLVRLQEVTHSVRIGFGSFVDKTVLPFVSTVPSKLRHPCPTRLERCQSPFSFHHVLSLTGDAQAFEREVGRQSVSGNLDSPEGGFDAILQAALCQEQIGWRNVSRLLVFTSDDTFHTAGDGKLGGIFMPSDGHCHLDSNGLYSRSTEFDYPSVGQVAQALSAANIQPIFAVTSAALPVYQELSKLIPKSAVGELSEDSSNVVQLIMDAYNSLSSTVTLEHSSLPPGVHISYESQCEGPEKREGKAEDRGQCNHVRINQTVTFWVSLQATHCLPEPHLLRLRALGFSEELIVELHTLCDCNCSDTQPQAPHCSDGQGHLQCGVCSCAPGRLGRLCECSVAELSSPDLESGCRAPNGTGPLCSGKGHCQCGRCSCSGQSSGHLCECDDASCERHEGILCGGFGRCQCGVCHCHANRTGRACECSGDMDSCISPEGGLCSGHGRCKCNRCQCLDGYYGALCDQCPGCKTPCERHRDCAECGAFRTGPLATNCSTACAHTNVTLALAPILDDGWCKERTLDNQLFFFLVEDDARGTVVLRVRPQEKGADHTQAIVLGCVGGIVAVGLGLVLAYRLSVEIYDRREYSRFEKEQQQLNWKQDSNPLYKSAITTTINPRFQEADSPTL
Method in brief: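 Plates carried anti-human IgG capture antibody, then 100 ng MAdCAM-Ig (30 min, room temperature), then were blocked 1 h at 37 °C. H33342-labelled 38-β7 cells (8×10^5/mL, Ca2+/Mg2+ 1.0 mM) were preincubated 10 min at 37 °C with peptide. They adhered 30 min at 37 °C, and unbound cells were spun off inversely at 50g. Values are mean ± SD of ≥3 experiments.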

[2] = target: Integrin alpha-4/beta-1 (Homo sapiens) (UniProt P05556+P13612); assay: Inhibition of alpha4-beta1 lymphoma cell binding to CHO-VCAM-1 cells.; format: cell-based
[3] = target: T2, Integrin alpha-4/beta-7 (Homo sapiens) (UniProt P13612+P26010); assay: Ability to inhibit adhesion of alpha4-beta7 integrin expressing 38-beta7 lymphoma cells to chinese hamster ovary (CHO) cells stably transfected with MAdCAM-1; format: cell-based
Method in brief: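 38-β7 lymphoma cells (α4β7+) labelled 30 min at 37 °C with 12 μg/mL H33342, then 8×10^5/mL in buffer with 1.0 mM Ca2+/Mg2+. Preincubated 10 min at 37 °C with peptide at 1 mg/mL final. Allowed to adhere 30 min at 37 °C to confluent MAdCAM-1-transfected CHO monolayers (seeded 24 h before). Nonadherent cells removed by inverse centrifugation. Result given as % of medium control, mean of two experiments.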

[4] = target: T2, Integrin alpha-4/beta-7 (Homo sapiens); assay: Inhibition of alpha4-beta7 lymphoma cell binding to CHO-VCAM-1 cells.; format: cell-based
[5] = system: PBL; assay: Effect on human PBL cell binding to Laminin.; format: cell-based
Method in brief: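 Human PBL labelled with H33342 (12 μg/mL, 30 min, 37 °C), resuspended at 8×10^5/mL with 1.0 mM Ca2+ and Mg2+. Peptides at 1 mg/mL final were preincubated with the cells for 10 min at 37 °C. Cells then adhered 30 min at 37 °C to plates coated 16 h at 4 °C with 2 μg/well laminin (pH 9.4 carbonate). Read-out is % of medium control, mean ± SD of ≥3 experiments.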

pIC50 [1]	Adhesion [2]	Adhesion [3]	Adhesion [4]	Structure (SMILES)	Adhesion [5]
3.79	–	–	–	CC(C)C[C@@H]1NC(=O)[C@H](Cc2ccccc2)NC(=O)[C@H]2CCCN2C(=O)[C@H](CC(=O)O)NC(=O)[C@H]([C@@H](C)O)NC(=O)[C@H](CC(=O)O)NC1=O	–
–	72%	3%	38%	CC(C)C[C@@H]1NC(=O)[C@@H](Cc2ccccc2)NC(=O)[C@H]2CCCN2C(=O)[C@@H](CC(=O)O)NC(=O)[C@H]([C@@H](C)O)NC(=O)[C@@H](CC(=O)O)NC1=O	95%
3.53	–	–	–	CC(C)C[C@@H]1NC(=O)[C@H](Cc2ccccc2)NC(=O)[C@H]2CCCN2C(=O)[C@H](C)NC(=O)[C@H]([C@@H](C)O)NC(=O)[C@H](CC(=O)O)NC1=O	–
3.52	–	–	–	CC(C)C[C@@H]1NC(=O)[C@H](Cc2c[nH]cn2)NC(=O)[C@H]2CCCN2C(=O)[C@H](CC(=O)O)NC(=O)[C@H]([C@@H](C)O)NC(=O)[C@H](CC(=O)O)NC1=O	–
–	108%	15%	36%	CSCC[C@H]1NC(=O)[C@H]2CCCN2C(=O)[C@@H](CC(=O)O)NC(=O)[C@H]([C@@H](C)O)NC(=O)[C@@H](CC(=O)O)NC(=O)[C@H](CC(C)C)NC1=O	102%

Continued, molecule first:

Structure (SMILES)	pIC50 [1]	Adhesion [2]	Adhesion [3]	Adhesion [4]	Adhesion [5]
CSCC[C@@H]1NC(=O)[C@H]2CCCN2C(=O)[C@H](CC(=O)O)NC(=O)[C@H]([C@@H](C)O)NC(=O)[C@H](CC(=O)O)NC(=O)[C@H](CC(C)C)NC1=O	3.50	–	–	–	–
CC(C)C[C@@H]1NC(=O)[C@@H](Cc2ccc(O)cc2)NC(=O)[C@H]2CCCN2C(=O)[C@@H](CC(=O)O)NC(=O)[C@H]([C@@H](C)O)NC(=O)[C@@H](CC(=O)O)NC1=O	–	78%	3%	37%	111%
CC(C)C[C@@H]1NC(=O)[C@@H](Cc2c[nH]cn2)NC(=O)[C@H]2CCCN2C(=O)[C@@H](CC(=O)O)NC(=O)[C@H]([C@@H](C)O)NC(=O)[C@@H](CC(=O)O)NC1=O	–	74%	9%	27%	114%
CC(C)C[C@H](NC(=O)c1cc2ccccc2cn1)C(=O)N[C@@H](CC(=O)O)C(=O)N[C@H](C(N)=O)[C@@H](C)O	3.33	–	–	–	–
CC(C)C[C@@H]1NC(=O)[C@H](Cc2ccc(O)cc2)NC(=O)[C@H]2CCCN2C(=O)[C@H](CC(=O)O)NC(=O)[C@H]([C@@H](C)O)NC(=O)[C@H](CC(=O)O)NC1=O	3.51	–	–	–	–
CC(C)C[C@@H]1NC(=O)[C@@H](Cc2ccccc2)NC(=O)[C@H]2CCCN2C(=O)[C@@H](C)NC(=O)[C@H]([C@@H](C)O)NC(=O)[C@@H](CC(=O)O)NC1=O	–	109%	7%	36%	–
